Data published in ChEMBL document CHEMBL4373718, “Germacrane Sesquiterpenoids as a New Type of Anticardiac Fibrosis Agent Targeting Transforming Growth Factor β Type I Receptor” (J Med Chem, 2019).
The source made the active and inactive calls. The calls are words filed in the database; no cut-off is given here.

Legend:
[1] = target: T1, TGF-beta receptor type-1 (Rattus norvegicus) (UniProt P80204); experiment: Inhibition of TGFbeta1 receptor in TGFbeta1-stimulated Sprague-Dawley rat cardiac fibroblasts assessed as reduction in fibronectin expression at 50 uM measured after 12 hrs by Western blot analysis
T1 sequence (whole entry): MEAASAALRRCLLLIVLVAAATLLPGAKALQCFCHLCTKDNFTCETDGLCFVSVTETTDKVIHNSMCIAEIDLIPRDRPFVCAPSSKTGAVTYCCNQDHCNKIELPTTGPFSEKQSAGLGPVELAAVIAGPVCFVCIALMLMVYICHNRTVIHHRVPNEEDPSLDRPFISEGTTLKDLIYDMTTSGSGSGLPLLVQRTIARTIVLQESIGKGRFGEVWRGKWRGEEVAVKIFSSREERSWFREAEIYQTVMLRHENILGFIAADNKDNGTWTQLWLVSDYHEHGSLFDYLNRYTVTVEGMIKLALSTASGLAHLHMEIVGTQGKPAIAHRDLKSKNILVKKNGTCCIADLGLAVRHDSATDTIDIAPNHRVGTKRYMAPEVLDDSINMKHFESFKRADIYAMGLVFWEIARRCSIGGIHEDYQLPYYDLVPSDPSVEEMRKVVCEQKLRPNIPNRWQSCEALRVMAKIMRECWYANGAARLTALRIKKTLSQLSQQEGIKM
Method in brief: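 Screen in primary rat cardiac fibroblasts: compounds at 50 µM or 10 µM given with 10 ng/mL TGFβ1 for 12 h. FN measured by Western blot with GAPDH loading control and densitometry. N=3 independent experiments.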

[2] = target: T1, TGF-beta receptor type-1 (Rattus norvegicus); experiment: Inhibition of TGFbeta1 receptor in TGFbeta1-stimulated Sprague-Dawley rat cardiac fibroblasts assessed as reduction in fibronectin expression measured after 12 hrs by Western blot analysis
Method in brief: (§1)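 Primary rat cardiac fibroblasts (passages 2–4, 3×10^5 per well) treated with compound plus 10 ng/mL TGFβ1 for 12 h; tested at 2.5, 5 and 10 µM. Lysates run on 10% SDS-PAGE (30 µg protein), probed for FN, α-SMA and collagen I/III, and quantified by densitometry against GAPDH. N=3 independent experiments.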

[3] = target: T1, TGF-beta receptor type-1 (Rattus norvegicus); experiment: Inhibition of TGFbeta1 receptor in TGFbeta1-stimulated Sprague-Dawley rat cardiac fibroblasts assessed as reduction in alpha-SMA expression measured after 12 hrs by Western blot analysis; method in brief: as §1
[4] = Effect on total Smad3 expression in TGFbeta1-stimulated Sprague-Dawley rat cardiac fibroblasts at 10 uM measured after 5 to 30 mins by Western blot analysis; type: ADME
[5] = target: T1, TGF-beta receptor type-1 (Rattus norvegicus); experiment: Inhibition of TGFbeta1 receptor in TGFbeta1-stimulated Sprague-Dawley rat cardiac fibroblasts assessed as reduction in Smad2 phosphorylation at 10 uM measured after 5 to 30 mins by Western blot analysis
[6] = target: T1, TGF-beta receptor type-1 (Rattus norvegicus); experiment: Inhibition of TGFbeta1 receptor in TGFbeta1-stimulated Sprague-Dawley rat cardiac fibroblasts assessed as reduction in Smad2 nuclear translocation at 10 uM measured after 5 mins by Western blot analysis
Method in brief: (§2)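 Primary rat cardiac fibroblasts treated with 10 µM compound plus 10 ng/mL TGFβ1 for 5 min. Nuclear and cytosolic fractions separated with a kit and Smad2/Smad3 measured by Western blot.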

[7] = target: T1, TGF-beta receptor type-1 (Rattus norvegicus); experiment: Inhibition of TGFbeta1 receptor in TGFbeta1-stimulated Sprague-Dawley rat cardiac fibroblasts assessed as reduction in Smad3 nuclear translocation at 10 uM measured after 5 mins by Western blot analysis; method in brief: as §2
Rattus norvegicus [8] = organism: Rattus norvegicus; experiment: Effect on TGFbeta1 receptor expression in TGFbeta1-stimulated Sprague-Dawley rat cardiac fibroblasts at 2.5 to 10 uM measured after 5 mins by Western blot analysis; type: functional
Rattus norvegicus [9] = experiment: Antifibrotic activity in abdominal aortic constriction Sprague-Dawley rat model of cardiac fibrosis assessed as decrease in heart fibronectin level at 5 mg/kg, ip administered once daily for 4 weeks measured post-last dose by immunohistochemical analysis relative to control; type: functional; set-up: scale not given: the % may be the effect or the level left
Method in brief: (§3)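 Male SD rats (200–250 g) with abdominal aortic constriction (suture tied over a 21-G probe above the renal arteries), under pentobarbital 30 mg/kg ip. Dosed ip daily for 4 weeks. Vehicle was saline with 0.5% DMSO and 5% Kolliphor HS 15. Groups: sham, AAC, AAC+nifedipine 10 mg/kg, n=8 each. Formalin-fixed paraffin sections 4 µm thick; FN and α-SMA by immunohistochemistry, collagen by Masson's trichrome; stained area measured.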

Rattus norvegicus [10] = experiment: Antifibrotic activity in abdominal aortic constriction Sprague-Dawley rat model of cardiac fibrosis assessed as decrease in heart collagen level at 5 mg/kg, ip administered once daily for 4 weeks measured post-last dose by Masson's trichrome staining-based histological analysis relative to control; type: functional; set-up: scale not given: the % may be the effect or the level left; method in brief: as §3
Rattus norvegicus [11] = experiment: Antifibrotic activity in abdominal aortic constriction Sprague-Dawley rat model of cardiac fibrosis assessed as decrease in heart alpha-SMA level at 5 mg/kg, ip administered once daily for 4 weeks measured post-last dose by immunohistochemical analysis relative to control; type: functional; set-up: scale not given: the % may be the effect or the level left; method in brief: as §3
Rattus norvegicus [12] = experiment: Antifibrotic activity in abdominal aortic constriction Sprague-Dawley rat model of cardiac fibrosis assessed as down regulation of collagen expression in heart at 5 mg/kg, ip administered once daily for 4 weeks measured post-last dose by Western blot analysis; type: functional, organism-based
Method in brief: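 AAC rats dosed ip daily for 4 weeks, n=8 per group. Hearts homogenized in lysis buffer with protease and phosphatase inhibitors and spun at 12,000 rpm for 30 min at 4 °C. Nuclear and cytoplasmic fractions prepared with a kit. Protein measured by BCA; 30 µg run on 10% SDS-PAGE, transferred to PVDF and immunoblotted; bands quantified by densitometry.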

Rattus norvegicus [13] = experiment: Antifibrotic activity in abdominal aortic constriction Sprague-Dawley rat model of cardiac fibrosis assessed as reduction in Smad2 phosphorylation in heart at 5 mg/kg, ip administered once daily for 4 weeks measured post-last dose by immunohistochemical analysis; type: functional, organism-based
Method in brief: (§4)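 AAC rats dosed ip daily for 4 weeks, n=8 per group. Phospho-Smad2/3 stained by immunohistochemistry on 4 µm paraffin heart sections. Stained area summed over 6 fields per rat for statistics.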

Rattus norvegicus [14] = experiment: Antifibrotic activity in abdominal aortic constriction Sprague-Dawley rat model of cardiac fibrosis assessed as reduction in Smad3 phosphorylation in heart at 5 mg/kg, ip administered once daily for 4 weeks measured post-last dose by immunohistochemical analysis; type: functional, organism-based; method in brief: as §4
Rattus norvegicus [15] = experiment: Antifibrotic activity in abdominal aortic constriction Sprague-Dawley rat model of cardiac fibrosis assessed as systolic left ventricular anterior wall thickness at 5 mg/kg, ip administered once daily for 4 weeks measured post-last dose by echocardiography (reference value: 3.92 +/- 0.42 mm); type: functional
Rattus norvegicus [16] = experiment: Antifibrotic activity in abdominal aortic constriction Sprague-Dawley rat model of cardiac fibrosis assessed as diastolic left ventricular posterior wall thickness at 5 mg/kg, ip administered once daily for 4 weeks measured post-last dose by echocardiography (reference value: 2.33 +/- 0.31 mm); type: functional
Rattus norvegicus [17] = experiment: Antifibrotic activity in abdominal aortic constriction Sprague-Dawley rat model of cardiac fibrosis assessed as systolic left ventricular posterior wall thickness at 5 mg/kg, ip administered once daily for 4 weeks measured post-last dose by echocardiography (reference value: 3.62 +/- 0.26 mm); type: functional
Rattus norvegicus [18] = experiment: Antifibrotic activity in abdominal aortic constriction Sprague-Dawley rat model of cardiac fibrosis assessed as ejection fraction at 5 mg/kg, ip administered once daily for 4 weeks measured post-last dose by echocardiography (reference value: 79.59 +/- 3.13%); type: functional

Q: Which results are given for `C=C(C)[C@@H]1C/C=C(\C)C(=O)CCC2=C[C@@H]1OC2=O`?
A: fibronectin reduction (active/not active) [1]: Active; inhibition [2]: Dose-dependent effect; inhibition [3]: Dose-dependent effect; Activity [4]: Non-Toxic; inhibition [5]: Active; inhibition [6]: Active; inhibition [7]: Active; Activity (Rattus norvegicus [8]): inactive; Activity (Rattus norvegicus [9]): 90.7%; Activity (Rattus norvegicus [10]): 65.6%; Activity (Rattus norvegicus [11]): 88.8%; Activity (Rattus norvegicus [12]): Active; Activity (Rattus norvegicus [13]): Active; Activity (Rattus norvegicus [14]): Active; Activity (Rattus norvegicus [15]): 3.46 mm; Activity (Rattus norvegicus [16]): 2 mm; Activity (Rattus norvegicus [17]): 3.23 mm; Activity (Rattus norvegicus [18]): 71.38%
